Results on twelve compounds are retold here after ChEMBL document CHEMBL1127691, “Discovery, synthesis, and bioactivity of bis(heteroaryl)piperazines. 1. A novel class of non-nucleoside HIV-1 reverse transcriptase inhibitors” (J Med Chem, 1994).

Assay [1] deals with Human immunodeficiency virus 1. As to the kind of experiment: (§1) Effective antiviral dose required to block the spread of HIV-1D34 infection in human peripheral blood mononuclear cells. Type of assay: functional. Particulars: read-out: ED50 (the source's name). An outline of the steps:
(§2)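 PBMC (1 × 10^6 cells) infected with HIV-1 D34 inoculum containing 1 ng p24, cultured at 37 °C in 5% CO2. Replication read as supernatant p24 at day 4. ED50 = 50% effective antiviral dose, estimated in some cases.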

Assay [2] has as its system MT2. Nature of the assay: Tested for the drug concentration required to decrease HIV-1IIIb infected MT-2 cell viability compared to uninfected controls. Format: functional. Particulars: Homo sapiens. The essentials: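 MT-2 cells with HIV-1 IIIb (MOI 0.001), 4-day culture. Viability by trypan blue exclusion. CC50 is the concentration lowering viability relative to uninfected controls; mostly estimated.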

The test system of assay [3] is MT2. As to the kind of experiment: Effective antiviral dose required to block the spread of HIV-1 IIIb infection in MT-2 cells by monitoring the formation of syncytia. Format: functional. Particulars: Homo sapiens, read-out: ED50 (the source's name). The essentials:
(§3)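 MT-2 cells infected with HIV-1 IIIb at MOI 0.001, held at 37 °C in 5% CO2. Syncytium formation scored 4 days post-infection, at peak cytopathic effect. ED50 is the dose giving 50% reduction in syncytia; some values were estimated, and ">" means 50% was not reached at the top concentration.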

Assay [4] has as its target Human immunodeficiency virus type 1 reverse transcriptase (Human immunodeficiency virus 1) (UniProt Q72547). As to the kind of experiment: In vitro inhibitory activity against HIV-1 reverse transcriptase at 100 uM. The essentials: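 Recombinant HIV-1 RT (p51/p66 heterodimer, 90–95% pure, 0.0274 μM) with poly(rA) 10 μg/mL and (dT)10 primer 5 μg/mL; 8 μM α-35S-dTTP, 50 mM Tris-HCl pH 8.3, 10 mM MgCl2, 60 mM NaCl, 20 mM DTT, 0.05% NP-40. 37 °C, 15 min; TCA-precipitated label counted on filters. Percent inhibition at 100 μM, mean of at least two determinations.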

A short description of assay [5]: Selective index is the ratio of inhibitory concentrations of cellular DNA polymerase alpha to HIV-1 reverse transcriptase. The essentials: (§4)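 Index = IC50 for cellular DNA polymerase α or δ divided by IC50 for HIV-1 RT. RT IC50 measured with recombinant RT and poly(rA):oligo(dT)10 template:primer.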
The nature of assay [6]: Selective index is the ratio of inhibitory concentrations of cellular DNA polymerase delta to HIV-1 reverse transcriptase. The essentials: as §4
Assay [7] is described as follows: Tested for the drug concentration required to decrease […] infected human peripheral blood mononuclear cell viability compared to uninfected controls. Type of assay: functional. An outline of the steps:
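Uninfected and HIV-1 D34-infected PBMC at 37 °C, 5% CO2. Viability taken from mitogen-stimulated cell proliferation. CC50 is the concentration lowering viability relative to uninfected controls; mostly estimated.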

Assay [8] has as its system MT2. As to the kind of experiment: Effective antiviral dose required to block the spread of HIV-1 IIIb infection in MT-2 cells by monitoring the formation of syncytia. Format: functional. Particulars: Homo sapiens, read-out: ED50 (the source's name). The essentials: as §3
A short description of assay [9]: as §1. Format: functional. Particulars: read-out: ED50 (the source's name). An outline of the steps: as §2

The term CC50 denotes the concentration giving 50% cytotoxicity. A high value points to better tolerance by the cells. In general, inhibition refers to the change of the read-out against control, counted positive when it falls. Lower therefore signals a response near the control.

Where only a bound is given, the exact number is not on record here.

Regarding `COc1ccc2[nH]c(C(=O)N3CCN(c4ncccc4NC(C)(C)C)CC3)cc2c1`, the EC50 in assay [1] worked out at 10 nM; in the assay with MT2 [3], 220 nM. For the same compound, the CC50 in the assay with MT2 [2] was greater than 22000 nM. The same compound returned an inhibition in assay [4] of 86%. The Selectivity index in assay [5] and in assay [6] was greater than 83 in each case.
As for `CC(C)(C)Nc1cccnc1N1CCN(C(=O)c2cc3cc(F)ccc3[nH]2)CC1`, the EC50 in assay [1] turned out to be 10 nM; with MT2 [3], 230 nM. The CC50 in the assay with MT2 [2] was greater than 23000 nM. The inhibition in assay [4] turned out to be 89%. The Selectivity index in assay [5] worked out at 233; in [6] it was 1670.
On to `CC(C)(C)Nc1cccnc1N1CCN(C(=O)c2cc3ccccc3[nH]2)CC1`, for which the EC50 in assay [1] was determined as 10 nM; in the assay on MT2 [3] it was 200 nM. Besides, the CC50 is greater than 2400 nM in the assay with MT2 [2] and 10000 nM in assay [7]. The inhibition in [4] came to 89%. The Selectivity index worked out at 225 in assay [5] and 2500 in assay [6].
Take `CCNc1cccnc1N1CCN(Cc2cc(C)c(OC)c(C)c2)CC1`: the EC50 came to 1000 nM in assay [1] and 2000 nM with MT2 [8]. Besides, the results for the CC50 (with MT2 [2]; in [7]) were 15000 nM and greater than 10000 nM, respectively. The compound also came in with an inhibition in assay [4] of 73%. Also, the Selectivity index in assay [5] is 30; in [6], greater than 60.
`CC(C)Nc1cccnc1N1CCN(C(=O)c2cc3ccccc3[nH]2)CC1`: the figures for the EC50 (in [1]; in the assay on MT2 [3]) were 1 nM and 300 nM, respectively. Also, the CC50 with MT2 [2] was greater than 27000 nM; in [7], greater than 10000 nM. In [4], this compound returned an inhibition of 96%. Moreover, the figures for the Selectivity index in [5] and in [6] were 1100 and 10000, respectively.
Take `COc1ccc2[nH]c(C(=O)N3CCN(c4ncccc4NC(C)C)CC3)cc2c1`: the EC50 in assay [1] turned out to be 1 nM; in the assay with MT2 [3] it was 300 nM. The CC50 in the assay on MT2 [2] is greater than 25000 nM. The compound also showed an inhibition in [4] of 97%. Besides, the Selectivity index was 1500 in assay [5] and 8000 in assay [6].
Turning to `CCNc1ccccc1N1CCN(C(=O)c2cc(C)c(OC)c(C)c2)CC1`, the EC50 in [9] was greater than 1000 nM. In addition, in assay [7], the CC50 was roughly 10000 nM. For the same compound, in assay [4], the inhibition was determined as 21%.
As to `CC(C)Nc1cccnc1N1CCN(C(=O)c2cc3cc(F)ccc3[nH]2)CC1`, the EC50 in assay [1] stood at 3 nM; with MT2 [3] it was 300 nM. This compound also came in with a CC50 with MT2 [2] greater than 26000 nM. The inhibition in assay [4] is 96%. The Selectivity index turned out to be 810 in assay [5] and 10000 in assay [6].
Regarding `CCNc1cccnc1N1CCN(C(=O)c2cc3cc(OC)ccc3[nH]2)CC1.CS(=O)(=O)O` [ATEVIRDINE SULPHATE], the EC50 in assay [1] is 1 nM; in the assay with MT2 [3] it was less than 200 nM. Further, in the assay with MT2 [2], the CC50 was greater than 20000 nM. Further, in [4], the inhibition was 92%. The Selectivity index in [5] was found to be 200; in assay [6] it was 1500.
As for `CCNc1cccnc1N1CCN(C(=O)c2cc3ccccc3[nH]2)CC1`, the values for the EC50 (in assay [1]; with MT2 [3]) were 10 nM and 300 nM, respectively. The CC50 was greater than 30000 nM in the assay with MT2 [2] and greater than 10000 nM in [7]. Also, the Selectivity index amounted to 1500 in assay [5] and 2800 in [6].
In the case of `CCNc1cccnc1N1CCN(C(=O)c2cc3cc(F)ccc3[nH]2)CC1`, the EC50 in assay [1] is 1 nM; in the assay on MT2 [3], less than 300 nM. In the assay on MT2 [2], this compound returned a CC50 greater than 27000 nM. Also, the inhibition in assay [4] was found to be 93%. Besides, the Selectivity index came to 220 in assay [5] and 1670 in assay [6].
As to `Cc1cn([C@H]2C[C@H](N=[N+]=[N-])[C@@H](CO)O2)c(=O)[nH]c1=O` [ZIDOVUDINE], the EC50 is 1 nM in [1] and 70 nM with MT2 [3]. For the same compound, the CC50 with MT2 [2] stood at 123000 nM; in assay [7], 10000 nM.
